From ChEMBL document CHEMBL1136850, “Neuroprotective activity and evaluation of Hsp90 inhibitors in an immortalized neuronal cell line” (Bioorg Med Chem, 2009)
The source made the active and inactive calls. The calls are words filed in the database; no cut-off is given here.

Tests used:
SH-SY5Y [1] = test: Neuroprotection against beta-amyloid peptide 1-42-induced toxicity in retinoic acid-differentiated human SH-SY5Y cells assessed as lactate dehydrogenase release at 10 nM; format: functional, cell-based
Summary of the method: (§1)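 SH-SY5Y cells were differentiated for 7 days with 10 μM retinoic acid until they stopped proliferating and grew neurites. Drug was added 2 h before 10 μM Aβ in serum-free DMEM for 48 h. Released LDH was measured by NADH oxidation (pyruvate 1 mM, NADH 0.2 mM, pH 7.4; […] over 5 min at 25°C). Protection is expressed against Aβ alone, taken as 100% death.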

SH-SY5Y [2] = test: Neuroprotection against beta-amyloid peptide 1-42-induced toxicity in human SH-SY5Y cells assessed as lactate dehydrogenase release; format: functional, cell-based
Summary of the method: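 Proliferating SH-SY5Y cells were grown in DMEM with 10% FBS at 37°C in 5% CO2, then seeded into 96-well plates. Drug or DMSO was given 2 h before 10 μM Aβ in serum-free DMEM for 48 h. LDH released into the cleared medium was read kinetically as NADH oxidation (50 mM phosphate pH 7.4, 1 mM pyruvate, 0.2 mM NADH; […], 5 min, 25°C). Aβ alone was set as 100% cell death. Mean ± S.E.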

SH-SY5Y [3] = test: Neuroprotection against beta-amyloid peptide 1-42-induced toxicity in retinoic acid-differentiated human SH-SY5Y cells assessed as lactate dehydrogenase release; format: functional, cell-based; summary of the method: as §1
SH-SY5Y [4] = test: Toxicity in retinoic acid-differentiated human SH-SY5Y cells assessed as effect on cell morphology at 10 uM after 24 hrs by trypan blue exclusion method; format: cell-based
Summary of the method: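 Retinoic acid-differentiated SH-SY5Y cells (10 μM RA, 7 days) were exposed to 10 μM drug or DMSO without Aβ for 24 h. Neurite morphology was examined by phase-contrast microscopy. Viability was counted by 0.04% trypan blue exclusion.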

SH-SY5Y [5] = test: Neuroprotection against beta-amyloid peptide 1-42-induced toxicity in retinoic acid-differentiated human SH-SY5Y cells assessed as lactate dehydrogenase release at 1 uM; format: functional; summary of the method: as §1
SH-SY5Y [6] = test: Toxicity in human SH-SY5Y cells at 10 uM by trypan blue exclusion method; format: cell-based

Row | Structure (SMILES) | Activity (SH-SY5Y [1]) | EC50 (SH-SY5Y [2]) [nM] | Activity (SH-SY5Y [3]) | Activity (SH-SY5Y [4]) | Activity (SH-SY5Y [5]) [%] | AC50 (SH-SY5Y [6])
1 | COC1=C2C[C@@H](C)C[C@H](OC)[C@H](O)[C@@H](C)/C=C(\C)[C@H](OC(N)=O)[C@@H](OC)/C=C\C=C(/C)C(=O)NC(=CC1=O)C2=O [GELDANAMYCIN] | Active | 42.7 | inactive | Toxic | – | –
2 | CO[C@@H]1[C@@H](O)[C@@H](O)[C@H](Oc2ccc3cc(NC(C)=O)c(=O)oc3c2C)OC1(C)C | – | 1.49 | – | Non-toxic | 70 | Non-toxic
3 | CO[C@@H]1[C@@H](O)[C@@H](O)[C@H](Oc2ccc3cc(NC(C)=O)c(=O)oc3c2)OC1(C)C | – | 4.85 | – | Non-toxic | – | –
4 | CO[C@@H]1[C@@H](O)[C@@H](O)[C@H](Oc2ccc3cc(NC(=O)CCCCCCC(=O)Nc4cc5ccc(O[C@@H]6OC(C)(C)[C@H](OC)[C@@H](O)[C@H]6O)c(C)c5oc4=O)c(=O)oc3c2C)OC1(C)C | – | 4.48 | – | Non-toxic | – | Non-toxic
5 | CC(=O)O[C@@H]1C[C@H]2C(C)(C)C(=O)C=C[C@]2(C)[C@H]2CC[C@@]3(C)[C@H](c4ccoc4)OC(=O)[C@H]4O[C@]43[C@@]21C [GEDUNIN] | – | 39 | – | – | – | –
6 | CC1=C(O)C(=O)C=C2C1=CC=C1[C@@]2(C)CC[C@@]2(C)[C@@H]3C[C@](C)(C(=O)O)CC[C@]3(C)CC[C@]12C [CELASTROL] | – | 37.6 | – | – | – | –
7 | O=C(O)/C=C/c1nn(Cc2ccc(Cl)cc2Cl)c2cc(C(F)(F)F)ccc12 | – | – | inactive | – | – | –
8 | CO[C@@H]1[C@@H](OC(N)=O)[C@@H](O)[C@H](Oc2ccc3c(O)c(NC(=O)c4ccc(O)c(CC=C(C)C)c4)c(=O)oc3c2C)OC1(C)C [NOVOBIOCIN] | Active | 48.4 | Active | Toxic | – | –
9 | O=C(O[C@@H]1Cc2c(O)cc(O)cc2O[C@@H]1c1cc(O)c(O)c(O)c1)c1cc(O)c(O)c(O)c1 [EPIGALOCATECHIN GALLATE] | – | 39.9 | – | – | – | –
